Assay type in all cases: nucleic-acid assay
Holding throughout (conditions): Bos taurus

Test [1] deals with Nucleic Acid. Description: Binding affinity to calf thymus DNA assessed as change in melting temperature by thermal denaturation assay. In a few lines:
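CT DNA alone or with alkaloid, 10 mM citrate-phosphate buffer pH 7.0. Absorbance at 260 nm was followed while heating from 20 to 100 °C at 0.5 °C/min in 1 cm quartz cuvettes. ΔTm was taken at saturation.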

Test [2] relates to Nucleic Acid. Description: Binding affinity to calf thymus DNA in citrate-phosphate buffer at pH 7 assessed as change in viscosity by hydrodynamic method. In a few lines: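 Relative viscosity of CT DNA in 10 mM CP buffer pH 7.0 at 20 °C with increasing alkaloid (varying D/P), mixed by slow nitrogen bubbling. Flow times were measured in triplicate to 0.01 s. Contour length increase (L/Lo) was plotted against r.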

Test [3] concerns Nucleic Acid. Description: Binding affinity to calf thymus DNA assessed as fluorescence quenching by fluorescence spectroscopy analysis. In a few lines: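 Ferrocyanide quenching of alkaloid fluorescence, free and bound to CT DNA, at constant P/D (base pair/alkaloid). KCl and K4[Fe(CN)6] solutions were mixed in different ratios at fixed total ionic strength in 10 mM CP buffer pH 7.0. Intensity was read against rising ferrocyanide. Stern–Volmer quenching constant (Ksv). At least four measurements were averaged per set.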

For test [4], the system named is Nucleic Acid. Description: Binding affinity to calf thymus DNA in citrate-phosphate buffer at pH 7 by circular dichroism spectral analysis. In a few lines: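 CD spectra of CT DNA titrated with increasing alkaloid in 10 mM CP buffer pH 7.0 at 20 °C. Output is molar ellipticity, [θ] = [θ]obs/10lC.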
For orientation: Circular dichroism is widely used to follow secondary structure.

The source made the active and inactive calls. The calls are words filed in the database; no cut-off is given here.

In general, ΔTm refers to the shift of the melting midpoint relative to a reference. With `COc1ccc2cc3[n+](cc2c1OCC(=O)NCc1ccccc1)CCc1cc2c(cc1-3)OCO2.[Cl-]`, the ΔTm in test [1] was determined as 14 °C. For the same molecule, in test [2], the outcome was Active. The KSV in test [3] was 48 M⁻¹.
Regarding `COc1ccc2cc3[n+](cc2c1OCC(=O)Nc1ccccc1)CCc1cc2c(cc1-3)OCO2.[Cl-]`, the result in test [4] and in test [2] was Active. Also, the ΔTm in test [1] turned out to be 15.5 °C. In test [3], the KSV came out at 57 M⁻¹.
On to `COc1ccc2cc3[n+](cc2c1OC)CCc1cc2c(cc1-3)OCO2.[Cl-]` [BERBERINE CHLORIDE], for which the outcome in test [4] and in test [2] was Active. Besides, in test [1], the ΔTm was 9 °C. Besides, the KSV in test [3] was 90 M⁻¹.
On to `COc1ccc2cc3[n+](cc2c1OCC(=O)NCCc1ccccc1)CCc1cc2c(cc1-3)OCO2.[Cl-]`, for which the ΔTm in test [1] was 12 °C. Also, in test [2], the result was Active. For the same molecule, the KSV in test [3] stood at 37 M⁻¹.

For the origin of these results see ChEMBL document CHEMBL2010762, “Synthesis of novel 9-O-N-aryl/aryl-alkyl amino carbonyl methyl substituted berberine analogs and evaluation of DNA binding aspects” (Bioorg Med Chem, 2012).
